This note sets out measurements from ChEMBL document CHEMBL1149444, “Discovery of imidazo[1,2-b][1,2,4]triazines as GABA(A) alpha2/3 subtype selective agonists for the treatment of anxiety” (J Med Chem, 2006).

As a reminder, the Ki is the equilibrium dissociation constant of an inhibitor or competing ligand from its target.

Active and inactive are the calls of the source. No cut-off for these calls is given here.

Data set [1] deals with T1, GABA-A receptor; alpha-2/beta-3/gamma-2 (Homo sapiens, UniProt P18507+P28472+P47869).
T1 sequence (P18507 whole entry): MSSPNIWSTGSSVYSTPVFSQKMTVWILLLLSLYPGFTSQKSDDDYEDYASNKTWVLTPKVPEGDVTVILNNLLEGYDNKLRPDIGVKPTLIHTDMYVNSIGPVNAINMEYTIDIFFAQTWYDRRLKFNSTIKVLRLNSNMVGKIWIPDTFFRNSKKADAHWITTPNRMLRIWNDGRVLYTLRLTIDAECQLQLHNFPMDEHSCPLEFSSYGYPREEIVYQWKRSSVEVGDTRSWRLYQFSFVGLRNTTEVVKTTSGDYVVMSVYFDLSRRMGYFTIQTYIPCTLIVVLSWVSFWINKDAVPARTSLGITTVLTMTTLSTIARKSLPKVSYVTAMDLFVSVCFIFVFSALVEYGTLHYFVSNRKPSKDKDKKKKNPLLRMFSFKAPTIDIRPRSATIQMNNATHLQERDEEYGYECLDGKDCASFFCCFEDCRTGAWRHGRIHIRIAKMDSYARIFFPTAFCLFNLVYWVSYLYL
T1 sequence (P28472 whole entry): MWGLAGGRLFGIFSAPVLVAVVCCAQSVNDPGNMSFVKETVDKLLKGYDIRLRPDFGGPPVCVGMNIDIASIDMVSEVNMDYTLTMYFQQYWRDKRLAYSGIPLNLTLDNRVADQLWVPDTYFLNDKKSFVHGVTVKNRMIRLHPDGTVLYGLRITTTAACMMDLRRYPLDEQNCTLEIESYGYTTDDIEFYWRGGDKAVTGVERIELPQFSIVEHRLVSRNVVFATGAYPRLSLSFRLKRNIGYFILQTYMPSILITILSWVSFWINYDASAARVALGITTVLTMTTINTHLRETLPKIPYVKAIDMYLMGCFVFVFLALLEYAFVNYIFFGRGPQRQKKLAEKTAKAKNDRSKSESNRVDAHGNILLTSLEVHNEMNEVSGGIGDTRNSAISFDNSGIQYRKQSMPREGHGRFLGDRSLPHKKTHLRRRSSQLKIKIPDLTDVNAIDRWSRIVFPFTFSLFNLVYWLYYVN
T1 sequence (P47869 whole entry): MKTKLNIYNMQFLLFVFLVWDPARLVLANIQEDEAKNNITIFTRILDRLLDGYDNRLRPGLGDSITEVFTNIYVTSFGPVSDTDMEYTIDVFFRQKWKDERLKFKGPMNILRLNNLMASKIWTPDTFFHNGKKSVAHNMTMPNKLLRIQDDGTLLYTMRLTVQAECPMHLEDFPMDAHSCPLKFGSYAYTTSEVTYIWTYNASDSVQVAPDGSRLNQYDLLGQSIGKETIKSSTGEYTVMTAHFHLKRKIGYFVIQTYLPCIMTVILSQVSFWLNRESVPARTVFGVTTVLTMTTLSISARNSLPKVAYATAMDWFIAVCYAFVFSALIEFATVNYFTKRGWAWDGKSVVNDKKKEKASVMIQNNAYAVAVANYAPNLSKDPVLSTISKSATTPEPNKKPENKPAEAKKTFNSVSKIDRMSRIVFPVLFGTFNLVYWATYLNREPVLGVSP
Kind of data set: Displacement of [3H] Ro15-1788 from recombinant human GABAA alpha2 receptor plus beta-3-gamma-2 expressed in L(tk-) cells. The format is cell-based. A general note: Loss of bound radioactivity is the signal in a displacement assay; it reports binding, not function.

The next data set deals with Rattus norvegicus. Kind of data set: Sedation in rat chain pulling assay upto 10 mg/kg, po. More on the design: dose 10 mg/kg. The format is functional, organism-based. The essentials: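 Rat chain-pulling assay for sedation. Mean response rate recorded over a 60 min trial starting immediately after oral dosing up to 10 mg/kg. n = 11-12 per group. Significance versus vehicle at p < 0.01.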

The next data set relates to Squirrel monkey. Kind of data set: Anxiolytic effect in squirrel monkey conditioned emotional response test at 0.3 mg/kg, po. The format is functional, organism-based. On the set-up: dose 0.3 mg/kg. Conditions: Saimiri sciureus. Summed up: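 Squirrel monkeys dosed po in 0.5% methyl cellulose vehicle. Anxiolysis was read as reversal of the suppression of lever pressing caused by a light cue signalling possible electric shock. Sedation was read as the rate of lever pressing for fruit juice reward on an RPI30 schedule. n = 10-11 per group, p < 0.05 versus vehicle.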

A short description of data set [2]: Plasma clearance in rhesus at 1 mg/kg, iv or 1 mg/kg, po. Conditions: rhesus monkey. The format is ADME, organism-based, Macaca mulatta. Summed up:
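Pharmacokinetics in rat, dog or rhesus after 1 mg/kg iv and 1 mg/kg po dosing. Plasma clearance (mL/min/kg), half-life (h), volume of distribution (L/kg) and oral bioavailability (%) were derived.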

Take `CC(C)(O)c1cnn2c(-c3ccc(F)c(-c4c(F)cccc4C#N)c3)cnc2n1`: in data set [1], the Ki came to 1.8 nM. The outcome with Rattus norvegicus was inactive. For the same compound, in the data set on Squirrel monkey, the outcome was Active. Besides, the clearance in data set [2] amounted to 5.8 mL/min/kg.
